Source: ChEMBL document CHEMBL3352339, “Implications of N-capped urea/thiourea and C-capped 3-(1-piperazinyl)-1,2-benzisothiazole with bridging Gly-Val/Phe-Gly-Val-Pro as therapeutic targets” (Eur J Med Chem, 2014)
In brackets after ≈: the same amount, converted by molar mass. Starred links: 1 amine or outer side, 2 acyl side, 3 side chain; linkers in the order of their positions; H or OH if unused. Residues, ends and D or L forms follow the SMILES beside them. *: point of attachment. Thiocarbamoyl(4-MeOPh) = COc1ccc(NC(=S)*)cc1; X1 = c1ccc2c(N3CCN(*)CC3)nsc2c1; NH(3-MeOPh) = COc1cccc(N*)c1; X4 = COc1cccc(NC(=S)*)c1; Boc = CC(C)(C)OC(=O)*; CO = O=C([*:1])[*:2]; X3 = COc1ccccc1N*

Assays:
[1] = Antiglycation activity using bovine serum albumin incubated at 37 degC for 7 days by spectrofluorimetry; type: physicochemical
Method in brief: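 Glycation of bovine serum albumin, with rutin as the reference standard. IC50 values are averages of triplicate runs.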

[2] = test system: Xanthomonas oryzae; assay: Antibacterial activity against Xanthomonas oryzae at 50 ug/mL incubated for 24 hrs by agar well diffusion method; type: functional; settings: read-out: IZ
[3] = test system: Aspergillus flavus; assay: Antifungal activity against Aspergillus flavus at 50 ug/mL incubated for 3 days by agar well diffusion method; type: functional; settings: 72 h, read-out: IZ
Method in brief: (§1)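 Fungal growth inhibition measured by agar well diffusion, with bavistin as the reference. Records the mean inhibition-zone diameter (mm) around each well.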

[4] = test system: Fusarium oxysporum; assay: Antifungal activity against Fusarium oxysporum at 50 ug/mL incubated for 3 days by agar well diffusion method; type: functional; settings: 72 h, read-out: IZ; method in brief: as §1
[5] = test system: Aspergillus niger; assay: Antifungal activity against Aspergillus niger at 50 ug/mL incubated for 3 days by agar well diffusion method; type: functional; settings: 72 h, read-out: IZ; method in brief: as §1
[6] = test system: Escherichia coli; assay: Antibacterial activity against Escherichia coli at 50 ug/mL incubated for 24 hrs by agar well diffusion method; type: functional; settings: read-out: IZ
Method in brief: (§2)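 Agar well diffusion against the bacterial isolate, with streptomycin as the reference drug. Read-out is the average diameter (mm) of the growth-inhibition zone around the well.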

[7] = test system: Fusarium verticillioides; assay: Antifungal activity against Fusarium moniliforme at 50 ug/mL incubated for 3 days by agar well diffusion method; type: functional; settings: 72 h, read-out: IZ; method in brief: as §1
[8] = biological target: Urease (Canavalia ensiformis, UniProt P07374); assay: Inhibition of jack bean urease assessed as reduction in ammonia production incubated at 30 degC for 15 mins by indophenol method
Chain of Urease (P07374 whole entry): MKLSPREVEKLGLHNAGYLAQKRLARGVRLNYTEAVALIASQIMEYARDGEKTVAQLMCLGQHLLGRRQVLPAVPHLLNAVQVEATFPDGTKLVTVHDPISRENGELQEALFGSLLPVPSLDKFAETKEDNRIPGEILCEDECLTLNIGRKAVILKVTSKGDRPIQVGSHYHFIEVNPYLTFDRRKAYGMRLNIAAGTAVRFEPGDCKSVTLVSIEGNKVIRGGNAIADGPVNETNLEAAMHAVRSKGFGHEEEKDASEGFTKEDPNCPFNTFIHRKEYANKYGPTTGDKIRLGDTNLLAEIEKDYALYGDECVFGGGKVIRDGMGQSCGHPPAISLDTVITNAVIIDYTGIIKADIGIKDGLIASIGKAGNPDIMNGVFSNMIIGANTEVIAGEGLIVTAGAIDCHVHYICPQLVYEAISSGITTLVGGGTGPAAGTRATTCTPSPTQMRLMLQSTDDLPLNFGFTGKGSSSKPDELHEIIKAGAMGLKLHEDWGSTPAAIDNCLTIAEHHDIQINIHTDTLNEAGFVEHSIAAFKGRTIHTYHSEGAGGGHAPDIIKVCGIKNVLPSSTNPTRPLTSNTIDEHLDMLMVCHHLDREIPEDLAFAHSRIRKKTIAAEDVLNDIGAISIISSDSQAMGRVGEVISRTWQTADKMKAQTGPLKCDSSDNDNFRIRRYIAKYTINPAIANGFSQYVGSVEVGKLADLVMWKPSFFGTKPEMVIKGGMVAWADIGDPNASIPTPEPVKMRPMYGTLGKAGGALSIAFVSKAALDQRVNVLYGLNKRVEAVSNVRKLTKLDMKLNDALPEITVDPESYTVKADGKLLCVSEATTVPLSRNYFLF
Method in brief: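 Inhibition of jack bean urease, with thiourea as the reference standard. IC50 values are the average of triplicate runs.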

[9] = Inhibition of sheep stomach parietal cells gastric H+/K+-ATPase activity assessed as reduction in inorganic phosphorus production by Fiske Subbarow's method; type: tissue-based, Ovis aries
Method in brief: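 Inhibition of purified H+/K+-ATPase, with omeprazole as the reference. IC50 is the mean of triplicate runs.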

[10] = test system: Staphylococcus; assay: Antibacterial activity against Coagulase positive Staphylococcus at 50 ug/mL incubated for 24 hrs by agar well diffusion method; type: functional; settings: read-out: IZ; method in brief: as §2
[11] = test system: Fusarium verticillioides; assay: Antifungal activity against Fusarium moniliforme incubated for 48 to 72 hrs by agar microdilution method; type: functional
Method in brief: (§3)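 MIC by microdilution against the fungal strain, limited to compounds showing significant zones in the diffusion assay. Bavistin was used as the reference.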

[12] = test system: Aspergillus niger; assay: Antifungal activity against Aspergillus niger incubated for 48 to 72 hrs by agar microdilution method; type: functional; method in brief: as §3
[13] = test system: Fusarium oxysporum; assay: Antifungal activity against Fusarium oxysporum incubated for 48 to 72 hrs by agar microdilution method; type: functional; method in brief: as §3
[14] = test system: Aspergillus flavus; assay: Antifungal activity against Aspergillus flavus incubated for 48 to 72 hrs by agar microdilution method; type: functional; method in brief: as §3

Row | Structure (SMILES) | IC50 [1] [µM] | zone of inhibition at 50 µg/mL [2] [mm] | zone of inhibition at 50 µg/mL [3] [mm] | zone of inhibition at 50 µg/mL [4] [mm] | zone of inhibition at 50 µg/mL [5] [mm] | zone of inhibition at 50 µg/mL [6] [mm] | zone of inhibition at 50 µg/mL [7] [mm] | IC50 [8] [µM] | IC50 [9] | zone of inhibition at 50 µg/mL [10] [mm] | IC50 ([9]; read-out: IC50) [µM] | MIC [11] [µg/mL] | MIC [12] [µg/mL] | MIC [13] [µg/mL] | MIC [14] [µg/mL]
1 | C[C@@H]1O[C@@H](OC[C@H]2O[C@@H](Oc3c(-c4ccc(O)c(O)c4)oc4cc(O)cc(O)c4c3=O)[C@H](O)[C@@H](O)[C@@H]2O)[C@H](O)[C@H](O)[C@H]1O [RUTIN] | 41.9 | – | – | – | – | – | – | – | – | – | – | – | – | – | –
2 | CC(C)[C@H](NC(=O)CNC(=O)[C@H](Cc1ccccc1)NC(=O)CNC(=O)OC(C)(C)C)C(=O)N1CCC[C@H]1C(=O)N1CCN(c2nsc3ccccc23)CC1 (Boc-GFGVP-X1) | 235 | 7 | 7 | 7 | 6 | 8 | 7 | 255 | Not Active | 6 | – | – | – | – | –
3 | COc1cccc(NC(=O)NCC(=O)N[C@@H](Cc2ccccc2)C(=O)NCC(=O)N[C@H](C(=O)N2CCC[C@H]2C(=O)N2CCN(c3nsc4ccccc34)CC2)C(C)C)c1 ({NH(3-MeOPh)-CO}-GFGVP-X1) | 23 | 18 | 21 | 22 | 20 | 19 | 22 | 23 | – | 20 | 48 | – | – | – | –
4 | COc1cccc(NC(=S)NCC(=O)N[C@@H](Cc2ccccc2)C(=O)NCC(=O)N[C@H](C(=O)N2CCC[C@H]2C(=O)N2CCN(c3nsc4ccccc34)CC2)C(C)C)c1 (X4-GFGVP-X1) | 20 | 19 | 23 | 23 | 24 | 21 | 24 | 19 | – | 20 | 38 | – | – | – | –
5 | COC(=O)Nc1nc2ccccc2[nH]1 [CARBENDAZIM] | – | – | 13 | 13 | 14 | – | 15 | – | – | – | – | 20 (≈ 105 µM) | 22 (≈ 115 µM) | 24 (≈ 126 µM) | 24 (≈ 126 µM)
6 | COc1cccc(NC(=S)NCC(=O)N[C@H](C(=O)NCC(=O)N[C@H](C(=O)N2CCC[C@H]2C(=O)N2CCN(c3nsc4ccccc34)CC2)C(C)C)C(C)C)c1 (X4-GVGVP-X1) | 23 | 16 | 18 | 19 | 16 | 17 | 19 | 23 | – | 18 | 36 | – | – | – | –
7 | COc1ccc(NC(=S)NCC(=O)N[C@@H](Cc2ccccc2)C(=O)NCC(=O)N[C@H](C(=O)N2CCC[C@H]2C(=O)N2CCN(c3nsc4ccccc34)CC2)C(C)C)cc1 ({Thiocarbamoyl(4-MeOPh)}-GFGVP-X1) | 16 | 26 | 29 | 29 | 30 | 28 | 31 | 15 | – | 28 | 34 | – | – | – | –
8 | COc1cccc(NC(=O)NCC(=O)N[C@H](C(=O)NCC(=O)N[C@H](C(=O)N2CCC[C@H]2C(=O)N2CCN(c3nsc4ccccc34)CC2)C(C)C)C(C)C)c1 ({NH(3-MeOPh)-CO}-GVGVP-X1) | 25 | 13 | 17 | 18 | 15 | 15 | 18 | 25 | – | 14 | 38 | – | – | – | –
9 | COc1ccccc1NC(=O)NCC(=O)N[C@H](C(=O)NCC(=O)N[C@H](C(=O)N1CCC[C@H]1C(=O)N1CCN(c2nsc3ccccc23)CC1)C(C)C)C(C)C ({X3-CO}-GVGVP-X1) | 24 | 18 | 21 | 21 | 23 | 19 | 23 | 22 | – | 19 | 46 | – | – | – | –
